Assays:
[1] = tested on: Human immunodeficiency virus 1; test: (§1) CC50 reflects the drug concentration that elicits 50% cell death of CEM-SS cells and HIV-1RF was measured using XTT assay.; assay type: functional; settings: Human immunodeficiency virus 1, CEM-SS
Summary of the method: (§2)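 CEM-SS cells infected with HIV-1RF. EC50 is the concentration giving 50% cytoprotection. CC50 is the concentration eliciting 50% cell death.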

[2] = Therapeutic index ([…]) was evaluated; settings: read-out: TI50
[3] = tested on: Human immunodeficiency virus 1; test: (§3) Compound concentration that provides 50% cytoprotection on CEM-SS cells and HIV-1RF was measured using XTT assay.; assay type: functional, organism-based; settings: Human immunodeficiency virus 1, CEM-SS; summary of the method: as §2
[4] = tested on: Human immunodeficiency virus 1; test: CC50 reflects the drug concentration that elicits 50% cell death of PBMC cultures and HIV-1RF was measured using XTT assay.; assay type: functional
[5] = tested on: Human immunodeficiency virus 1; test: Compound concentration that provides 50% cytoprotection on PBMC cultures and HIV-1RF was measured using XTT assay.; assay type: functional, organism-based
CEM-SS [6] = test: as §3; assay type: functional, cell-based; settings: Homo sapiens; summary of the method: as §2
CEM-SS [7] = test: as §1; assay type: functional; settings: Homo sapiens; summary of the method: as §2

SMILES | CC50 [1] [µM] | selectivity ratio [2] | EC50 [3] [µM] | CC50 [4] [µM] | EC50 [5] [µM] | EC50 (CEM-SS [6]) [µM] | CC50 (CEM-SS [7]) [µM]
NS(=O)(=O)c1ccc(NC(=O)c2ccccc2SSc2ccccc2C(=O)Nc2ccc(S(N)(=O)=O)cc2)cc1 | > 200 | > 87 | 2.3 |  |  |  | 
NC(=O)/N=N/C(N)=O [E927A] | > 200 | > 5.3 | 38 |  |  |  | 
NC(=O)c1cccc(N=O)c1 | 10.6 |  |  | 50 | 1.56 |  | 
O=S1(=O)C[C@H](O)[C@H](O)CS1 |  | 27.9 |  |  |  | 6.6 | 184
